Source: PubChem
C2C12 statin – suppressors of statin myotoxicity in C2C12 myotubes, primary screen, cell-based, single point, plate reader | C2C12 myotubes + simvastatin, ATP luminescence, 48 h; scaled: DMSO 0, geranylgeraniol control 100 | rescue of ATP level, % at 7.49 µM | actives 0.78% (n = 330,000) | AID 602340, 2012;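 active = mean ATP rescue above about 67%, or every replicate alone reaching that limit, limit read from the data, passing the limit was not always enough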;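 also: myotubes were challenged with 10 µM simvastatin during compound exposure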
rRNA inh HTS – reduced GFP signal of wild-type E. coli, primary screen, bacterial rRNA inhibitor project, GFP/RFP fluorescence, OD600, single point. actives 1.6% (n = 350,000). GFP signal change (wild-type ribosome), % (concentration not given with the values). E. coli WT GFP vs humanized-ribosome RFP mutants, 24 h; stronger effect = lower value; DMSO median 0, no signal -100;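 active = significant combined selectivity score with lowered wild-type GFP, culture density cut under 30%, mutant RFP and density less affected; inactive = any of these conditions unmet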
S100A4 inh HTS – inhibitors of S100A4-myosin IIA peptide binding, primary screen, biochemical, fluorescence polarization, TAMRA-MyoIIA peptide; Protein S100-A4 (Homo sapiens), P26447; actives 0.14% (n = 360,000); AID 652163, 2013; inhibition, % at 10.7 µM;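 active = mean inhibition of at least 70% across replicates, with every replicate also reaching that level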
Target sequence (P26447 whole entry, looked up): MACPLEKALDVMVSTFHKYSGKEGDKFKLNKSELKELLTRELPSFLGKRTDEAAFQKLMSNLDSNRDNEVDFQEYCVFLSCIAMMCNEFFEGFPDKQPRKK
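Assay system: human S100A4 monomer with TAMRA-labelled myosin IIA peptide / Buffer or medium: Calcium-containing HEPES buffer, pH 7.2 / Reagent: TAMRA-labelled myosin IIA heavy-chain peptide probe, 5 nM / Compound: one dose per compound / Timing: polarization read 5 min after assay mix addition, stable 5–60 min / Benchmarks: neutral control DMSO, positive control TFP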
PGC1a acetyl inh – inhibitors of PGC1a acetylation signal, primary screen, cell-based, U2OS, AlphaScreen, inhibitor mode. AlphaScreen anti-acetyl-lysine; with virally co-expressed GCN5 acetyltransferase. inhibition, % at 15.6 µM. actives 0.17% (n = 350,000). AID 651687, 2012;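 active = every replicate shows inhibition of at least 40%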;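 also: 0% = neutral control wells and 100% = positive control wells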
Cneo AK release – Cryptococcus neoformans cell lysis inducers, primary screen, AK release luminescence, single concentration; C. neoformans lysis, adenylate kinase release luminescence, 4 h; normalised: neutral wells 0, clomiphene wells 100; lysis activity, % at 15 µM; actives 0.2% (n = 360,000); AID 651654, 2012;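 active = mean lysis activity across replicates of at least 80%, whatever share of replicates individually reach that level; inactive = mean lysis activity below 80%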
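Material – log-phase Cryptococcus neoformans yeast cells · Input – 5 × 10^6 yeast cells/mL · Medium – fresh YPD growth medium · Doses – single compound concentration per well · Timing – static 4 h at 37 °C with compound, 1 h detection · Detection – adenylate kinase release luminescence · Read-out – signal increase indicating cell lysis · Control set – Clomiphene as positive lysis control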
SIRT5 block – SIRT5 desuccinylase inhibitors, primary screen, biochemical, fluorescence imaging, single point, set 5; NAD-dependent protein deacylase sirtuin-5, mitochondrial (Homo sapiens), Q9NXA8; Purified SirT5, succinyl-peptide AMC, trypsin-coupled fluorescence; actives 1.1% (n = 330,000); inhibition, % at 15 µM; in the data active = inhibition above about 15%
Target sequence (Q9NXA8 whole entry, looked up): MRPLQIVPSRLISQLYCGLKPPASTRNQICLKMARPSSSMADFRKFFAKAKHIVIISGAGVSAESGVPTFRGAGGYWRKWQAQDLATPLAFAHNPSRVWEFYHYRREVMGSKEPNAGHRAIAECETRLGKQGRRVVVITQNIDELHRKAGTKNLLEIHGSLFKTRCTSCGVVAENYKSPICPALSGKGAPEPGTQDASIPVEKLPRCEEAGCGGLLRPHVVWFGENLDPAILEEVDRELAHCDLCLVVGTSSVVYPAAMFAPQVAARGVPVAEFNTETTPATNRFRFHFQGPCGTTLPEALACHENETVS
An asterisk follows results filed as active; . = no result given; ! = a repeat was not active. Hits are enriched below; roughly 3% of the tested compounds scored in any of these assays.

SMILES	C2C12 statin	rRNA inh HTS	S100A4 inh HTS	PGC1a acetyl inh	Cneo AK release	SIRT5 block
COc1cccc(-c2cc(C(=O)NCC3CCCO3)c3cc(Br)cc(C)c3n2)c1 (centres undefined)	-1	2	4	2	2	17*
CC(C(=O)NC(N)=O)N1C(=O)NC(c2ccccc2)(c2ccccc2)C1=O (centres undefined)	7	1	-1	-4	0	19*
C[C@@H]1CN(C)C(=O)Cc2cc(N(C)C)ccc2O[C@@H]1CN(C)S(C)(=O)=O	.	0	.	.	.	.
C[C@@H]1CN([C@@H](C)CO)C(=O)c2cc(NS(=O)(=O)c3cn(C)cn3)ccc2O[C@@H](C)CCCCO[C@H]1CN(C)C(=O)Cc1ccccc1	29	-2	1	-5	1	17*
COCC(=O)NC[C@H]1N[C@H](CO)[C@@H]1c1ccc(C2=CCCC2)cc1	-20	3	.	1	108*	.
Cc1c(NS(=O)(=O)c2ccc(Cl)c(C(=O)OC(C)C(=O)N3CCOCC3)c2)c(=O)n(-c2ccccc2)n1C (centres undefined)	-2	13	-2	4	-1	-2
CCOc1ccc(OCCSc2nc3ccccc3[nH]2)cc1	9	-28*	3	1	-5	-3
COc1ccc(NC(=O)Nc2ccc3c(c2)C(=O)N([C@@H](C)CO)C[C@@H](C)[C@@H](CN(C)Cc2ccc(C(=O)Nc4ccccc4N)cc2)O3)cc1	.	-5	10	8	0	16*
CCOC(=O)c1sc(NC(=O)c2c(C)nn(Cc3ccccc3)c2C)cc1C	102*	.	.	6	-1	.
C[C@@H]1CCCCO[C@@H](CN(C)S(=O)(=O)c2cccs2)[C@H](C)CN([C@@H](C)CO)C(=O)c2cc(NC(=O)Nc3ccc(F)cc3)ccc2O1	84*	-2	-6	1	-3	3
C[C@H](CO)N1C[C@H](C)[C@H](CN(C)C(=O)NC2CCCCC2)Oc2c(NC(=O)C3CCCCC3)cccc2C1=O	-12	-5	1	-2	-2	-2
CCOC(=O)c1c(C)[nH]c(C)c1C(=O)COC(=O)c1cc2ccccc2cc1O	.	-37	-20	.	.	112*
C[C@@H]1CN([C@@H](C)CO)C(=O)c2cc(NS(=O)(=O)c3ccccc3)ccc2O[C@@H]1CN(C)CC1CCCCC1	41	4	9	-10	3	25*
C[C@H]1CN([C@@H](C)CO)S(=O)(=O)c2ccc(C#Cc3ccc(F)cc3)cc2O[C@H]1CN(C)S(C)(=O)=O	26	0	-9	-18	-6	5
CC(C)NC(=O)N(C)C[C@H]1Oc2ccc(NC(=O)Cc3ccccc3)cc2C(=O)N([C@H](C)CO)C[C@@H]1C	6	7	-1	6	12	20*!
C[C@@H]1CN([C@@H](C)CO)C(=O)c2cc(NC(=O)CCCN(C)C)ccc2O[C@@H](C)CCCCO[C@H]1CN(C)S(=O)(=O)c1cccs1	.	1	1	-3	1	-8
C[C@H](CO)N1C[C@H](C)[C@@H](CN(C)Cc2ccc(C(=O)O)cc2)Oc2ccc(NC(=O)Cc3ccccc3)cc2CC1=O	31	3	0	-1	0	-2
CC(C)CCNC(=O)C1CCN(c2nc3ccccc3o2)CC1	25	.	.	0	2	.
C[C@@H]1CCCCO[C@H](CN(C)S(=O)(=O)c2ccc(Cl)cc2)[C@@H](C)CN([C@@H](C)CO)C(=O)c2cc(NC(=O)NC3CCCCC3)ccc2O1	.	-1	-8	14	-4	1
O=C(CN1CCOCC1)N1CC[C@@H]2[C@H]1c1cc(-c3ccccc3F)ccc1N[C@@H]2CO	-3	2	.	4	-3	.
COc1ccc(Cc2nnc(NC(=O)c3ccccc3[N+](=O)[O-])s2)cc1	.	-30*	-5	7	1	-3
COc1ccc(S(=O)(=O)Nc2ccc3c(c2)CC(=O)N([C@H](C)CO)C[C@H](C)[C@@H](CN(C)Cc2ccc(C(=O)Nc4ccccc4N)cc2)O3)cc1	-37	-5	-4	-8	.	1
COc1ccc(S(=O)(=O)Nc2ccc3c(c2)C(=O)N([C@@H](C)CO)C[C@H](C)[C@@H](CN(C)S(=O)(=O)c2ccc(F)cc2)OCCCC[C@@H](C)O3)cc1	58	0	-16	-5	-3	12
O=C(C[C@@H]1C[C@H]2c3cc(NC(=O)CC4CC4)ccc3O[C@H]2[C@H](CO)O1)NCc1cccc(F)c1	0	-3	5	12	71	2
Cc1ccc(NS(=O)(=O)c2ccc(-n3cccn3)cc2)cc1C	164*	4	-1	-4	0	-4
SMILES	C2C12 statin	rRNA inh HTS	S100A4 inh HTS	PGC1a acetyl inh	Cneo AK release	SIRT5 block
CN1CCN(S(=O)(=O)c2ccc(NC(=O)Cc3ccc([N+](=O)[O-])cc3)cc2)CC1	-2	4	-3	-15	-3	0
C[C@H]1CN([C@@H](C)CO)S(=O)(=O)c2ccc(C3=CCCCC3)cc2O[C@H]1CN(C)Cc1ccccc1	-52	-13	100*	22	-1	6
COc1cc(/C=C(\CC(=O)O)c2nc3ccccc3s2)ccc1OCC(=O)Nc1ccccc1F	-5	-25*	-7	1	0	0
CN(C)CC(=O)Nc1ccc2c(c1)C(=O)N(C)[C@H]1CC[C@H](CC(=O)Nc3cccc(Cl)c3)O[C@@H]1CO2	.	-2	.	.	.	.
Cc1nnc(Nc2ccc(O)cc2)[nH]c1=O	107*	20	6	25	0	-6
CCCC#Cc1ccc2c(c1)O[C@@H](CN(C)C(=O)C1CCCCC1)[C@H](C)CN([C@@H](C)CO)S2(=O)=O	-45	-4	.	13	.	.
Cc1cccc(S(=O)(=O)N(C)C[C@@H]2OCc3ccccc3-c3c(n(C)c4ccccc34)C(=O)N([C@H](C)CO)C[C@@H]2C)c1	5	1	-11	1	-1	20*
CC1CCN(c2ccc3nnc(CCC(=O)Nc4cccc(F)c4)n3n2)CC1	7	-30*	-4	-14	0	2
COc1ccc(-c2cnc3c(c2)C(=O)N([C@H](C)CO)C[C@H](C)[C@@H](CN(C)C(=O)C2CC2)O3)cc1	-7	2	.	111*	.	.
O=C(CSc1nc2ccc([N+](=O)[O-])cc2[nH]1)NCCc1ccccc1	17	-28*	-2	-5	.	-1
Fc1cccc(NC(=S)N2CCCC2)c1	.	10	0	.	.	15*
COc1ccc(S(=O)(=O)NCCSc2ccc(Cl)cc2)cc1OC	8	-38*	-14	0	0	-2
COc1ccc2c(=O)c(C(=O)NCc3ccccc3)c[nH]c2c1	1	-2	3	.	-2	3
COc1ccc(OC)c(S(=O)(=O)Nc2ccccc2C(F)(F)F)c1	34	.	.	-6	0	.
CCO/C=C1/C(=O)N(Cc2ccccc2)C(=O)c2ccccc21	.	17	-1	.	.	26*
